In test [1] the target is T1, 5-hydroxytryptamine receptor 1A (Rattus norvegicus, UniProt P19327).
T1 sequence (P19327 whole entry): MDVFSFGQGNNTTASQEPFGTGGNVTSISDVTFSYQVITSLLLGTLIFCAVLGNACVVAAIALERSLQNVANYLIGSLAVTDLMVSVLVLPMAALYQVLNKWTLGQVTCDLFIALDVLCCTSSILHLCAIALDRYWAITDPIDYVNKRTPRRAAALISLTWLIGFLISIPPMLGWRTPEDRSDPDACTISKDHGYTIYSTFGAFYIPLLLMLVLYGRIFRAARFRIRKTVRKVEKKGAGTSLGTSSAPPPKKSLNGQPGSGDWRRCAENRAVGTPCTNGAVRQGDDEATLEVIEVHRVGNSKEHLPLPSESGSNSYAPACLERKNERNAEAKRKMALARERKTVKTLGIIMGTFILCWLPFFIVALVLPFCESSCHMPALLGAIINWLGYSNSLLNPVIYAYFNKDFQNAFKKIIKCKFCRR
Nature of the test: Inhibition of 8-OH DPAT binding to rat hydroxytryptamine 1A receptor.

Test [2] has as its system Rattus norvegicus. As to the kind of experiment: Dose required to inhibit ultrasonic vocalisation on peroral administered. As to conditions: po, read-out: ID50 (the source's name). The class given is functional. In outline: (§1)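 Rat ultrasonic vocalization test. In a priming session, up to 10 grid-floor shocks were given (1.8 mA, 0.3 s, 20 s apart). Rats not vocalizing on three consecutive trials were excluded. Next day, rats were tested 2 h after dosing: five shocks, then vocalization duration recorded over 3 min. ID50 (dose for half-maximal inhibition) came from dose–response curves.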

The subject of test [3] is Rattus norvegicus. Nature of the test: Dose required to inhibit ultrasonic vocalisation on subcutaneous administered. The test is classed as functional. As to conditions: sc, read-out: ID50 (the source's name). In outline:
as §1

Test [4] addresses Sodium-dependent serotonin transporter (Rattus norvegicus, UniProt P31652). As to the kind of experiment: Inhibition of [3H]5-HT re-uptake in rat synaptosomes. The class given is subcellular, Brain.
Test [5] concerns the target D(2) dopamine receptor (Rattus norvegicus, UniProt P61169). As to the kind of experiment: Displacement of [3H]spiperone from dopamine D2 receptor of rat striatal membranes. The test is classed as cell membranes, Membrane. The method, boiled down: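 IC50 from 5–10 compound concentrations, each in triplicate, taken as the concentration (nM) giving 50% inhibition of specific radioligand binding.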
A general note: In a radioligand displacement assay an active substance lowers the binding of a labelled ligand.

One may read the IC50 as the point on the concentration scale where inhibition reaches its midpoint.

Chain of Sodium-dependent serotonin transporter (P31652 whole entry): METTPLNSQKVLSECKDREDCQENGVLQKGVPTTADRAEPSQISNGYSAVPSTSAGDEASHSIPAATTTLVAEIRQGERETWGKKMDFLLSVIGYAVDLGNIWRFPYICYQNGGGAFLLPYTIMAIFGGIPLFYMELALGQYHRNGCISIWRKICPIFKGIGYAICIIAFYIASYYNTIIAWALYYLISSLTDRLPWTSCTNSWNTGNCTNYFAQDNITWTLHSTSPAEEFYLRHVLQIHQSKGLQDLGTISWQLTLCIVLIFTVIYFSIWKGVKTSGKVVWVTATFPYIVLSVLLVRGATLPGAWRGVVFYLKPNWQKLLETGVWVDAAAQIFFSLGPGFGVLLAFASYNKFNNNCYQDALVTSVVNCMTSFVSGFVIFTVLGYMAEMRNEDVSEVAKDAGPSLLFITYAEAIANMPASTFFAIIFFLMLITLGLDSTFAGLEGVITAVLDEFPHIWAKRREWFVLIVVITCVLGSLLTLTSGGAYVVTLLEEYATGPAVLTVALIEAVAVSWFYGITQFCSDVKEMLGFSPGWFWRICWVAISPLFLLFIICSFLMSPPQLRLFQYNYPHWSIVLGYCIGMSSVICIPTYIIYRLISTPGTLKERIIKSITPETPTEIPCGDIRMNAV
Chain of D(2) dopamine receptor (P61169 whole entry): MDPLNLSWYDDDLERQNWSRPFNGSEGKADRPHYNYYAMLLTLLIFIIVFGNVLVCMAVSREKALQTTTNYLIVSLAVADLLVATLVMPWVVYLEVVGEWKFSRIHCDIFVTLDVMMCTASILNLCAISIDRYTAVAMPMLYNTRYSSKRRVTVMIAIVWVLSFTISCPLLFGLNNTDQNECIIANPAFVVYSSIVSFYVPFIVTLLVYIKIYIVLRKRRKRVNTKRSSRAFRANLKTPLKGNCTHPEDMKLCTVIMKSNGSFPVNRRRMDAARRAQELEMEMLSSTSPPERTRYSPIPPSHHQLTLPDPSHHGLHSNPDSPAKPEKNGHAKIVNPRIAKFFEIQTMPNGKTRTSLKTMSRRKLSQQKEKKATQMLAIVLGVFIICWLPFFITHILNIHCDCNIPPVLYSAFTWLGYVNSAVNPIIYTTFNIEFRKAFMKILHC

As for `N#Cc1ccc2[nH]cc(CCCCN3CCN(c4ccc5oc(=O)ccc5c4)CC3)c2c1`, the IC50 in test [1] was found to be 0.1 nM; in test [4] it was 0.7 nM; in test [5], 740 nM. Also, the ED50 was 4 mg/kg in test [2] and 0.5 mg/kg in test [3].

For the origin of these results see ChEMBL document CHEMBL1138747, “Synthesis and structure--activity relationship in a class of indolebutylpiperazines as dual 5-HT(1A) receptor agonists and serotonin reuptake inhibitors” (J Med Chem, 2004).
